Test results reported in ChEMBL document CHEMBL1944565, “Exploration of α-aminophosphonate N-derivatives as novel, potent and selective inhibitors of protein tyrosine phosphatases” (Eur J Med Chem, 2012).
Activity calls are given as the source filed them. The rule behind the calls is not given here.

Legend:
[1] = target: T1, Tyrosine-protein phosphatase non-receptor type 9 (Homo sapiens, UniProt P43378); assay: Inhibition of human PTP-MEG2 using p-nitrophenol phosphate as substrate incubated for 35 mins prior to substrate addition measured after 30 mins by spectrophotometry
T1 sequence (P43378 whole entry): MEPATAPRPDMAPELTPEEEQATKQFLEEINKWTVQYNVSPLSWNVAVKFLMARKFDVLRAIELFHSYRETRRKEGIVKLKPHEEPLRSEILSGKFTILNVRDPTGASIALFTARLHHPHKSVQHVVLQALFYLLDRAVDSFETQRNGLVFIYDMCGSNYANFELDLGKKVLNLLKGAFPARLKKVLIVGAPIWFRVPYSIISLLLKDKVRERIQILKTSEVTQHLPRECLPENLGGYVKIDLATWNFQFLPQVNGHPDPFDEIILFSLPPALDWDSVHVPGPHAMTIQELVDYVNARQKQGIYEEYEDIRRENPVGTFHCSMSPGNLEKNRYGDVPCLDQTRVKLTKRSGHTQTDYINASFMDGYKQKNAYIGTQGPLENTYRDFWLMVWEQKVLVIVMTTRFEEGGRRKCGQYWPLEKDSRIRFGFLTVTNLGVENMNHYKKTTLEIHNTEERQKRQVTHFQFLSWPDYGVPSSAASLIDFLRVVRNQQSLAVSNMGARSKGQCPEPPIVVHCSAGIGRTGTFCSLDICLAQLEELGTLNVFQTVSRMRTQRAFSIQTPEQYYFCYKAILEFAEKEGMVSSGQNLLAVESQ
Summary of the method: (§1)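 Recombinant human phosphatase, expressed and purified, in 20 mM MOPS pH 7.2 with 50 mM NaCl. Preincubated with inhibitor at various concentrations for 35 min at 37 °C. p-NPP (0.1 M stock) added and reaction run about 30 min, then stopped with 2 M NaOH.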

[2] = target: T2, Tyrosine-protein phosphatase non-receptor type 2 (Homo sapiens, UniProt P17706); assay: Inhibition of human TCPTP using p-nitrophenol phosphate as substrate incubated for 35 mins prior to substrate addition measured after 30 mins by spectrophotometry; summary of the method: as §1
T2 sequence (P17706 whole entry): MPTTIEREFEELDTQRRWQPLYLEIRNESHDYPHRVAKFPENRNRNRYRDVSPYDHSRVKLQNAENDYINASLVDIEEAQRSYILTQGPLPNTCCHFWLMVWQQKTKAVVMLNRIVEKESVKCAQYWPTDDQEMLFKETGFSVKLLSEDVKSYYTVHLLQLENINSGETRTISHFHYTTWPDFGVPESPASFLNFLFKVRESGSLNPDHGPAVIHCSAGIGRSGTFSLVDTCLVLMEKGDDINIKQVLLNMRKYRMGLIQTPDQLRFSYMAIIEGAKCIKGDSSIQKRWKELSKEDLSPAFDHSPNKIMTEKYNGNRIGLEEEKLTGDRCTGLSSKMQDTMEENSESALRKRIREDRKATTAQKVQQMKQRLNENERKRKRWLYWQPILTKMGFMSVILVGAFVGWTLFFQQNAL

[3] = target: Tyrosine-protein phosphatase non-receptor type 6 (Homo sapiens, UniProt P29350); assay: Inhibition of human SHP1 using p-nitrophenol phosphate as substrate incubated for 35 mins prior to substrate addition measured after 30 mins by spectrophotometry; summary of the method: as §1
[4] = target: T3, Tyrosine-protein phosphatase non-receptor type 1 (Homo sapiens, UniProt P18031); assay: Inhibition of human PTP1B using p-nitrophenol phosphate as substrate incubated for 35 mins prior to substrate addition measured after 30 mins by spectrophotometry; summary of the method: as §1
T3 sequence (P18031 whole entry): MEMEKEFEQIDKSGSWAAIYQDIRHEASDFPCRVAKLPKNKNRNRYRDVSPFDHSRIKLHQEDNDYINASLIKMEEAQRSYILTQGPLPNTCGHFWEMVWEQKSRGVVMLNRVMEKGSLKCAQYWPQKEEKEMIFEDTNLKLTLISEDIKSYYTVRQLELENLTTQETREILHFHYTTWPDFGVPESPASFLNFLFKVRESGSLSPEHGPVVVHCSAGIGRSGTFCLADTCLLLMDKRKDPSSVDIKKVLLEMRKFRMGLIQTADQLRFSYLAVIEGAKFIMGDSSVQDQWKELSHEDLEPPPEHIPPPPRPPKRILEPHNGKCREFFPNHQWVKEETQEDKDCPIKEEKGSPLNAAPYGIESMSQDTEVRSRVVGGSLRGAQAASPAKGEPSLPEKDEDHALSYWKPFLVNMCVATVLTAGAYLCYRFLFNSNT

[5] = target: T4, Tyrosine-protein phosphatase non-receptor type 11 (Homo sapiens, UniProt Q06124); assay: Inhibition of human SHP2 using p-nitrophenol phosphate as substrate incubated for 35 mins prior to substrate addition measured after 30 mins by spectrophotometry; summary of the method: as §1
T4 sequence (Q06124 whole entry): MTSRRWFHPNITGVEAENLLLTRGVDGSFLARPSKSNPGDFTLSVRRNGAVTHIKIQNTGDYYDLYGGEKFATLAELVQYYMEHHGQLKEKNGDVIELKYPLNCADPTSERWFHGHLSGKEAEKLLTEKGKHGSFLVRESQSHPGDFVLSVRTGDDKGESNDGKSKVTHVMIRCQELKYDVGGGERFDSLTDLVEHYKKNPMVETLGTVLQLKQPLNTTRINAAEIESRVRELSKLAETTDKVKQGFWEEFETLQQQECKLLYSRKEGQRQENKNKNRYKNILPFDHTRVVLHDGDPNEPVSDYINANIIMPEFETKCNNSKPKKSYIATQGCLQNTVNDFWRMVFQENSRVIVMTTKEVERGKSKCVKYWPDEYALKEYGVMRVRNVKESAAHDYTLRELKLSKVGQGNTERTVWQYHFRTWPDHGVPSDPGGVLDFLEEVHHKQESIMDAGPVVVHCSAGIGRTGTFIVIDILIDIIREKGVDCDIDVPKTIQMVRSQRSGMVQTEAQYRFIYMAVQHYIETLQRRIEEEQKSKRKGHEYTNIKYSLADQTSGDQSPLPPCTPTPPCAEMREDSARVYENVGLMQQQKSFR

[6] = target: T5, Tyrosine-protein phosphatase non-receptor type 9 (Homo sapiens) (UniProt P43378)
T5 sequence (whole entry): T1 sequence (P43378 whole entry)

[7] = target: T6, Tyrosine-protein phosphatase non-receptor type 1 (Homo sapiens) (UniProt P18031)
T6 sequence (whole entry): T3 sequence (P18031 whole entry)

HepG2 [8] = assay: Induction of apoptosis in human HepG2 cells assessed as apoptotic cells at 100 uM after 48 hrs by AnnexinV-FITC/PI flow cytometric analysis; type: functional
Summary of the method: (§2)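 HepG2 cells exposed to 50, 100 or 300 μM for 48 h. Harvested, washed twice in ice-cold 0.85% NaCl, then resuspended in binding buffer with Annexin V-FITC and PI. Stained 15 min in the dark at room temperature and analysed by flow cytometry within 1 h. Viable, early/late apoptotic and necrotic fractions quantified from annexin V binding and PI uptake; mean ± SD, n = 3.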

HepG2 [9] = assay: Induction of necrosis in human HepG2 cells assessed as necrotic cells at 300 uM after 48 hrs by AnnexinV-FITC/PI flow cytometric analysis; type: functional
Summary of the method: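 HepG2 cells grown in DMEM with 10% FBS and penicillin/streptomycin at 37 °C under 5% CO2, then exposed for 48 h to three concentrations (50, 100, 300). Cells were washed twice in ice-cold 0.85% NaCl and stained with annexin V-FITC and PI in binding buffer for 15 min in the dark at room temperature. Flow cytometry within 1 h sorted necrotic cells by annexin V binding and PI uptake; mean ± SD, n = 3.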

[10] = target: T6, Tyrosine-protein phosphatase non-receptor type 1 (Homo sapiens); remark: listed apart in the source
HepG2 [11] = assay: Induction of apoptosis in human HepG2 cells assessed as apoptotic cells at 300 uM after 48 hrs by AnnexinV-FITC/PI flow cytometric analysis; type: functional; summary of the method: as §2
HepG2 [12] = assay: Induction of necrosis in human HepG2 cells assessed as necrotic cells at 100 uM after 48 hrs by AnnexinV-FITC/PI flow cytometric analysis; type: functional; summary of the method: as §2
[13] = target: T6, Tyrosine-protein phosphatase non-receptor type 1 (Homo sapiens); remark: listed apart in the source
HepG2 [14] = assay: Cytotoxicity against human HepG2 cells after 48 hrs by MTT assay; type: functional, cell-based
Summary of the method: (§3)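 HepG2 or MCF7 cells in DMEM with 10% FBS and penicillin/streptomycin, 37 °C, 5% CO2. Plated overnight, then exposed to a range of concentrations for 48 h with DMSO held at 1.0% in samples and control. MTT (5 mg/mL stock) added for 4 h at 37 °C, formazan dissolved in DMSO, OD read at 490 nm. Viability % = T/C × 100, averaged over six wells.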

HepG2 [15] = assay: Induction of apoptosis in human HepG2 cells at 50 uM after 48 hrs by AnnexinV-FITC/PI flow cytometric analysis; type: functional, cell-based; summary of the method: as §2
MCF7 = assay: Cytotoxicity against human MCF7 cells after 48 hrs by MTT assay; type: functional, cell-based; summary of the method: as §3

Chain of Tyrosine-protein phosphatase non-receptor type 6 (P29350 whole entry): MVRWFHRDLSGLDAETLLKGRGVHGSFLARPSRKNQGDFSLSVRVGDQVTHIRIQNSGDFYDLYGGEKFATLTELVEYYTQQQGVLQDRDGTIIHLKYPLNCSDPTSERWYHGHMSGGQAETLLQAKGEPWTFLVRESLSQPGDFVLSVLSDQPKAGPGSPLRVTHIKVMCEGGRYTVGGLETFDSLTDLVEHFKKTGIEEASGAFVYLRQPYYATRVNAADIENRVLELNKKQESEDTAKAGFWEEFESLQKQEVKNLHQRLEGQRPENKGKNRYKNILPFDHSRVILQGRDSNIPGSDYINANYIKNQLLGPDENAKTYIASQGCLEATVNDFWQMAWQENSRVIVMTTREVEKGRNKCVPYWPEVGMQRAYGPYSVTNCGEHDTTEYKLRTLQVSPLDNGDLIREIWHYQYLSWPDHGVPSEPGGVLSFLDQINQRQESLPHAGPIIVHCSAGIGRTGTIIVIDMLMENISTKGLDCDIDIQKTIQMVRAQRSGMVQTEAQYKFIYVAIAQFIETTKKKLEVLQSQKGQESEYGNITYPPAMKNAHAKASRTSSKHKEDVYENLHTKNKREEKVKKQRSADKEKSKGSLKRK

SMILES	IC50 [1] [µM]	IC50 [2] [µM]	IC50 [3] [µM]	IC50 [4] [µM]	IC50 [5] [µM]	Kic [6] [µM]	Kic [7] [µM]	Ka [10] [×10⁵ /M]	Ka [13] [×10⁵ /M]	Activity (HepG2 [8]) [%]	Activity (HepG2 [9]) [%]	Activity (HepG2 [11]) [%]	Activity (HepG2 [12]) [%]	Activity (HepG2 [14])	Activity (HepG2 [15])	Activity (MCF7)
CCOP(=O)(O)C(NCCCCCCNC(c1ccccc1O)P(=O)(O)OCC)c1ccccc1O (configuration not stated)	> 10000	> 10000	> 10000	> 10000	> 10000											
CCOP(=O)(O)C(NCCCNC(c1ccccc1O)P(=O)(O)OCC)c1ccccc1O (configuration not stated)	> 10000	> 10000	> 10000	> 10000	> 10000											
CCOP(=O)(OCC)[C@H](Nc1ccc(Br)cc1)c1ccccc1O	173	51.1	> 10000	91.7	> 10000		96.3									
CCOP(=O)(O)C(N[C@@H](Cc1ccc(O)cc1)C(=O)O)c1ccccc1O (some centres not stated)	> 10000	> 10000	> 10000	> 10000	> 10000											

Continued, in another order:

IC50 [1] [µM]	IC50 [2] [µM]	IC50 [3] [µM]	IC50 [4] [µM]	IC50 [5] [µM]	Kic [6] [µM]	Kic [7] [µM]	Ka [10] [×10⁵ /M]	Ka [13] [×10⁵ /M]	SMILES	Activity (HepG2 [8]) [%]	Activity (HepG2 [9]) [%]	Activity (HepG2 [11]) [%]	Activity (HepG2 [12]) [%]	Activity (HepG2 [14])	Activity (HepG2 [15])	Activity (MCF7)
291	239	> 10000	217	> 10000					CCOP(=O)(OCC)[C@H](Nc1ccc([N+](=O)[O-])cc1)c1ccccc1O							
68.6	123	129	135	191	102				CCOP(=O)(O)C(N[C@@H](CO)C(=O)O)c1ccccc1O (some centres not stated)							
347	627	> 10000	373	> 10000					CCOP(=O)(OCC)[C@H](Nc1ccc(Cl)cc1)c1ccccc1O							
160	14.4	> 10000	6.64	> 10000		4.4	2.27	2.23	O=P(O)(O)[C@H](Nc1ccc(O)cc1)c1ccccc1O	7.2	22.7	69.7	1.9	Dose-dependent effect	inactive	Dose-dependent effect
146	178	> 10000	137	> 10000					CCOP(=O)(OCC)[C@H](Nc1ccccc1Cl)c1ccccc1O							
